ChEMBL document CHEMBL1137361, “WB4101-related compounds: new, subtype-selective alpha1-adrenoreceptor antagonists (or inverse agonists?)” (J Med Chem, 2006)
Calls of active or inactive are those of the source. The rule behind the calls is not given here.

Columns and labels:
Cavia porcellus [1] = organism: Cavia porcellus; experiment: Inverse agonist effect on calcium-induced increase in resting tension of calcium-depleted guinea pig thoracic aorta at 100 nM; type: functional
Method in brief: (§1)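 Guinea pig thoracic aorta was calcium-depleted and preincubated with antagonist, then challenged with Ca2+. The Ca2+-induced increase in resting tone was compared with the increase after the same Ca2+ challenge in the absence of antagonist.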

[2] = target: T1, Alpha-2A adrenergic receptor (Rattus norvegicus, UniProt P22909); experiment: Activity at adrenergic alpha 2A receptor assessed as antagonism on clonidine-inhibited twitch responses of field-stimulated Sprague-Dawley rat vas deferens; conditions: read-out: pA2 (converted)
T1 sequence (P22909 whole entry): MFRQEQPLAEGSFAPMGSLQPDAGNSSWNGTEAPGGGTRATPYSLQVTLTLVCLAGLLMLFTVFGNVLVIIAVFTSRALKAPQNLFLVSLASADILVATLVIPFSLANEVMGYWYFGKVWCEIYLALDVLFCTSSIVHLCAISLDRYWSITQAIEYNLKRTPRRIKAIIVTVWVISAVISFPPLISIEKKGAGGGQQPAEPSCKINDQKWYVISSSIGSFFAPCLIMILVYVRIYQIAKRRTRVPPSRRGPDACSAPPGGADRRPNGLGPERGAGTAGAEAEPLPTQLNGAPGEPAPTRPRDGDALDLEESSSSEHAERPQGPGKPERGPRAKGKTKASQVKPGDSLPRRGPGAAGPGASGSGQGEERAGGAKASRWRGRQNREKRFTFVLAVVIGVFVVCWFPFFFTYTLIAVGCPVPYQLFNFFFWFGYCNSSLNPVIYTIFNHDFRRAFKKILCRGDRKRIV

[3] = target: Alpha adrenergic receptor 1A and 1B (Rattus norvegicus) (UniProt P15823+P43140); experiment: Selectivity for Sprague-Dawley rat adrenergic alpha 1B receptor over adrenergic alpha 1A receptor; type: functional
[4] = Selectivity for 5HT1A receptor in rat hippocampus over human adrenergic alpha 1A receptor; type: tissue-based
[5] = target: T2, Alpha-1B adrenergic receptor (Rattus norvegicus, UniProt P15823); experiment: Activity at adrenergic alpha 1B receptor assessed as antagonsim of phenylephrine-induced contraction of Sprague-Dawley rat spleen; type: functional, tissue-based; conditions: read-out: pA2 (converted)
T2 sequence (P15823 whole entry): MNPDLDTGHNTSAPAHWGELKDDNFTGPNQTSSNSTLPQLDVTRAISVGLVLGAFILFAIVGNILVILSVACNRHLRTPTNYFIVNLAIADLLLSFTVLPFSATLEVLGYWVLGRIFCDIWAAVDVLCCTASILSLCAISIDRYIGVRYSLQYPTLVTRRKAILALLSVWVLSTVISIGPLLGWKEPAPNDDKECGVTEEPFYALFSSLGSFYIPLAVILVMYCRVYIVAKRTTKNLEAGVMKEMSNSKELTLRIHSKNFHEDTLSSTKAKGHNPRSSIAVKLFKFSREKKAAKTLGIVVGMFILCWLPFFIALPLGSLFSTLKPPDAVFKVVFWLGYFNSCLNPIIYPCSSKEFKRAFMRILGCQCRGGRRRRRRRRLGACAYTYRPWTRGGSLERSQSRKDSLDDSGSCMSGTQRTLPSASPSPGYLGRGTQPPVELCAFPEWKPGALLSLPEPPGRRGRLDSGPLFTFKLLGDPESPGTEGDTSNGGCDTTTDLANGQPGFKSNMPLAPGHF
Method in brief: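 Rat spleen contracted with (-)-phenylephrine. Blocking activity was measured as antagonism of the contraction.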

[6] = target: T3, 5-hydroxytryptamine receptor 1A (Rattus norvegicus, UniProt P19327); experiment: Displacement of [3H]8-OH-DPAT from 5-HT1A receptor in rat hippocampus; type: tissue-based
T3 sequence (P19327 whole entry): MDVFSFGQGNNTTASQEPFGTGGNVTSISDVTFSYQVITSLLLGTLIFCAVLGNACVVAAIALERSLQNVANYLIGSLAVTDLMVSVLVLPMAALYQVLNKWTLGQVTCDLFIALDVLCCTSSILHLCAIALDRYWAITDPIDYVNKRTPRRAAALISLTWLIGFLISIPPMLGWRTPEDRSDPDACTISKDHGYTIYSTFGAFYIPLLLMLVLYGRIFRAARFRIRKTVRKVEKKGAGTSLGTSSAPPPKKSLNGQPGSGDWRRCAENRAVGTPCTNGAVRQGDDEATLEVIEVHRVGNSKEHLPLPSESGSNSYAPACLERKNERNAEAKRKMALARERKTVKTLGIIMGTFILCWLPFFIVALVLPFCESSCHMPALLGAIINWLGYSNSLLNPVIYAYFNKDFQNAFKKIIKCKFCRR
Method in brief: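 Radioligand binding with [3H]-8-OH-DPAT in membrane preparations from rat hippocampus. Affinity is expressed as pKi.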

[7] = target: Alpha adrenergic receptor (1a and 1d) (Homo sapiens) (UniProt P35348+P25100); experiment: Selectivity for human adrenergic alpha 1A receptor over human adrenergic alpha 1D receptor
[8] = target: T4, Alpha-1A adrenergic receptor (Rattus norvegicus, UniProt P43140); experiment: Activity at adrenergic alpha 1A receptor assessed as antagonsim of noradrenaline-induced contraction of […]; type: functional, tissue-based, Sprague-Dawley; conditions: read-out: pA2 (converted)
T4 sequence (P43140 whole entry): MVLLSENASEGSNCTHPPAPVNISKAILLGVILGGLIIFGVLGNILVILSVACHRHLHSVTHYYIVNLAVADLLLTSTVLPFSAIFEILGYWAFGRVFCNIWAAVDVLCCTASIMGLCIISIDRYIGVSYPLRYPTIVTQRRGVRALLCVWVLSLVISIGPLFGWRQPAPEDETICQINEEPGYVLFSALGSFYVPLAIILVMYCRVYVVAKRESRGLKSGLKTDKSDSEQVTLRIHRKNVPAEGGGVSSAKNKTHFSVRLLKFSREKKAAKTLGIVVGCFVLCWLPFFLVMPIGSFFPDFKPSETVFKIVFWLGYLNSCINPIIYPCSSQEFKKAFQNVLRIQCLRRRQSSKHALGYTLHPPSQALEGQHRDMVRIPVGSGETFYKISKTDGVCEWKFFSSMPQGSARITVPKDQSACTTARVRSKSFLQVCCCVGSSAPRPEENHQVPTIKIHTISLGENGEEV
Method in brief: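 Rat vas deferens, prostatic portion. Contraction was induced with (-)-noradrenaline, and blocking activity was measured as antagonism of that contraction.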

Cavia porcellus [9] = organism: Cavia porcellus; experiment: Inverse agonist effect on calcium-induced increase in resting tension of calcium-depleted guinea pig thoracic aorta at 10 nM; type: functional; method in brief: as §1

Sequence of Alpha adrenergic receptor (1a and 1d) (Homo sapiens) (P25100 whole entry, looked up): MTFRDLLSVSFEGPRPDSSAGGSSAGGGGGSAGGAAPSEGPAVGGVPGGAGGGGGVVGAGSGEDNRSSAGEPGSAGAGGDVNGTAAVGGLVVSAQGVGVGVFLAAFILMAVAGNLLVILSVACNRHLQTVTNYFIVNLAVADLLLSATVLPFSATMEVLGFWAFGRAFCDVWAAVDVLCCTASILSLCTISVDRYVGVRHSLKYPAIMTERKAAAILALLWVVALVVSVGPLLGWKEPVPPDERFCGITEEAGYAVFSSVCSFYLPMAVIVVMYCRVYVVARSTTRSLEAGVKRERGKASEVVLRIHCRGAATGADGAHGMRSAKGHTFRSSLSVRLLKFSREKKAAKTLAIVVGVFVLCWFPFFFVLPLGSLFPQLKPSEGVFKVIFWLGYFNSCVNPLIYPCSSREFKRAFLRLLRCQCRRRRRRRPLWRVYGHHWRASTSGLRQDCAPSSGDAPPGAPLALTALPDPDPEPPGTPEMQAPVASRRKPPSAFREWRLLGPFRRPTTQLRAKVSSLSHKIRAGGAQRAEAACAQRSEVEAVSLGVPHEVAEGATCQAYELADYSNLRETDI
Sequence of Alpha adrenergic receptor (1a and 1d) (Homo sapiens) (P35348 whole entry, looked up): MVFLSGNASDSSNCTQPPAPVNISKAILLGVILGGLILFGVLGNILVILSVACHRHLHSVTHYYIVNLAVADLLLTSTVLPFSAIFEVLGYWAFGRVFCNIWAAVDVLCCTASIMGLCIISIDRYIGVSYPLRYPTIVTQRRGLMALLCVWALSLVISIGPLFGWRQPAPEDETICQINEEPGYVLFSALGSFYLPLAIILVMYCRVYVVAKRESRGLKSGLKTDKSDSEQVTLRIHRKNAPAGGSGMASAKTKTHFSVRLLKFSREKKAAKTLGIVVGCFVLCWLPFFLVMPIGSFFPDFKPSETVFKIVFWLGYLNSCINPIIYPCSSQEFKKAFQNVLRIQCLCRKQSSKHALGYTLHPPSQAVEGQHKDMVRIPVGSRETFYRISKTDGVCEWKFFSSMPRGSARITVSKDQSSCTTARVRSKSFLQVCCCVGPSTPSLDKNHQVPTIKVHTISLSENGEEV

SMILES	Activity (Cavia porcellus [1])	Kb [2] [nM]	Selectivity ratio [3]	Selectivity ratio [4]	Kb [5] [nM]	Ki [6] [nM]	Selectivity ratio [7]	Kb [8] [nM]	Activity (Cavia porcellus [9])
COc1ccc2ccccc2c1OCCNC[C@H]1COc2cc3c(cc2O1)CCCC3	Active	> 10000	> 955	25.7	> 10000	1700	2.2	42.7	
COc1ccc2ccccc2c1OCCNC[C@@H]1COc2ccccc2O1		631	0.25	14.8	14.8	67.6	4.9		inactive
COc1cccc(OC)c1OCCNC[C@H]1COc2cc3c(cc2O1)CCCC3			< 0.3	14.5	2630	363	13.5		
COc1cc(-c2ccccc2)ccc1OCCNC[C@H]1COc2ccccc2O1			0.17	0.9	132	74.1	2.5		
COc1cccc(-c2ccccc2)c1OCCNC[C@H]1COc2ccccc2O1			1.2	5.8	7.59	6.92	2.8		inactive
COc1ccc2c(c1OCCNC[C@H]1COc3ccccc3O1)CCCC2			0.05	3	4.47	8.51	5.1		
COc1ccc(-c2ccccc2)cc1OCCNC[C@H]1COc2ccccc2O1			< 0.01	9.3	135	52.5	2.7		
COc1cccc(OC)c1OCCNC[C@H]1COc2cc3ccccc3cc2O1		> 10000	0.7	10.2	2450	347	12.3		
COc1ccc2ccccc2c1OCCNC[C@H]1COc2ccccc2O1		1350	0.2	7.1	0.204	11.2	4.2		Active
